Test results: ChEMBL document CHEMBL3860024, “New cinnamic - N-benzylpiperidine and cinnamic - N,N-dibenzyl(N-methyl)amine hybrids as Alzheimer-directed multitarget drugs with antioxidant, cholinergic, neuroprotective and neurogenic properties” (Eur J Med Chem, 2016)
The source made the active and inactive calls. The rule behind the calls is not given here.

Legend:
[1] = Potentiation of rotenone/oligomycin A-induced mitochondrial oxidative stress in human SH-SY5Y cells at 0.1 to 3 uM after 24 hrs by MTT assay; format: ADME, cell-based
How it was run: (§1)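 SH-SY5Y cells, passage <13, were seeded at 8x10^4/well for 2 days. Then co-incubated 24 h with compound (0.1, 0.3, 1, 3 µM) plus rotenone 30 µM/oligomycin A 10 µM in F-12/EMEM with 1% FBS; 0.1% DMSO vehicle and 10 nM melatonin control. MTT 0.5 mg/ml final, 2 h at 37 °C, formazan in DMSO read at 540 nm. Normalized to untreated control; triplicates of ≥3 cultures, mean ± SEM.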

[2] = target: T1, Cholinesterase (Homo sapiens, UniProt P06276); test: Inhibition of human serum BuChE using butyrylthiocholine as substrate preincubated for 5 mins followed by substrate addition measured for 5 mins by Ellman's method
How it was run: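 Spectrophotometric Ellman assay with butyrylcholinesterase from human serum, with donepezil as reference. IC50 is reported in µM as mean ± SEM, n = 5.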

[3] = target: T2, Amine oxidase [flavin-containing] A (Homo sapiens, UniProt P21397); test: Inhibition of human recombinant MAOA using p-tyramine as substrate incubated for 15 mins by fluorimetric method
T2 sequence (P21397 whole entry): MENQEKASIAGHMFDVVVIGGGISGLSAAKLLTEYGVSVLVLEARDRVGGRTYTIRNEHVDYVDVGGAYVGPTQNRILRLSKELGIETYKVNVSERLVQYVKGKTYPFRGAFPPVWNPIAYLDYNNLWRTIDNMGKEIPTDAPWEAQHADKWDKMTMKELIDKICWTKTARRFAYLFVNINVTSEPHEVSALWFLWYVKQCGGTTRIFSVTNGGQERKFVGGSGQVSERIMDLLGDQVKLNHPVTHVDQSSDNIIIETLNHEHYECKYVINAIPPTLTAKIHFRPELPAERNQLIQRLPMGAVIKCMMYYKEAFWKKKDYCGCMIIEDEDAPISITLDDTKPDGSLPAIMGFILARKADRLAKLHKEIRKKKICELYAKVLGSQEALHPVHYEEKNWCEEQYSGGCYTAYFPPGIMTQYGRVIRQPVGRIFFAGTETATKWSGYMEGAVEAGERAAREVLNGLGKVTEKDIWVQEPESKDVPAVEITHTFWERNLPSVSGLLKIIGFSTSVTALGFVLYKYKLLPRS

[4] = Antioxidant activity assessed as AAPH free radical scavenging activity by measuring trolox equivalent by oxygen radical absorbance capacity method; format: functional
How it was run: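 Oxygen radical absorbance capacity (ORAC) assay with trolox as the standard. Fluorescence was read on a plate reader with 485-P excitation and 520-P emission filters. Values are expressed as trolox equivalents, mean ± SEM (n = 5).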

[5] = target: T3, Acetylcholinesterase (Homo sapiens, UniProt P22303); test: Inhibition of human recombinant AChE using acetylthiocholine iodide as substrate preincubated for 5 mins followed by substrate addition measured for 5 mins by Ellman's method
[6] = target: T4, Amine oxidase [flavin-containing] B (Homo sapiens, UniProt P27338)
T4 sequence (P27338 whole entry): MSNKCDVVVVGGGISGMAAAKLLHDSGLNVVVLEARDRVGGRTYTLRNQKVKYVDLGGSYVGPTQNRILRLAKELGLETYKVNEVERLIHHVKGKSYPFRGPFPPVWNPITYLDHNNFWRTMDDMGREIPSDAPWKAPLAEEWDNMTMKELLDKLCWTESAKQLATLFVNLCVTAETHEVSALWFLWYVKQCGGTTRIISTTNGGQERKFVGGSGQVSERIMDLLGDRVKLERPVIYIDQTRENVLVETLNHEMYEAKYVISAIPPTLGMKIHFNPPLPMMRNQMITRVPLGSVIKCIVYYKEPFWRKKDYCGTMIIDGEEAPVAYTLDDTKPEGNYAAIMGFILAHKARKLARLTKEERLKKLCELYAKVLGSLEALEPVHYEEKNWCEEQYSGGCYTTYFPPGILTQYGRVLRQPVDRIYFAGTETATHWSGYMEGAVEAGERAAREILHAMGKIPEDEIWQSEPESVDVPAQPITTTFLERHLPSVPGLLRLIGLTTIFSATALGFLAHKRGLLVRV

[7] = system: SH-SY5Y; test: Neuroprotective activity against rotenone/oligomycin A-induced mitochondrial oxidative stress in human SH-SY5Y cells assessed as increase in cell viability at 0.3 uM after 24 hrs by MTT assay relative to control; format: functional; how it was run: as §1
[8] = target: T4, Amine oxidase [flavin-containing] B; test: Inhibition of human recombinant MAOB at 100 uM using p-tyramine as substrate incubated for 15 mins by fluorimetric method; details: 0.25 h
How it was run: (§2)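 Recombinant hMAO-A or hMAO-B (baculovirus-infected BTI insect cells), amount set to oxidize 165 pmol p-tyramine/min, preincubated with compound 15 min at 37 °C. Reaction started with Amplex Red, 1 U/mL horseradish peroxidase and 1 mM p-tyramine. Resorufin fluorescence read at 37 °C (ex 545/em 590 nm), minus enzyme-free phosphate-buffer background.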

[9] = target: T1, Cholinesterase; test: Inhibition of human serum BuChE at 10 uM using butyrylthiocholine as substrate preincubated for 5 mins followed by substrate addition measured for 5 mins by Ellman's method relative to control
How it was run: (§3)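 Spectrophotometric Ellman assay with recombinant human AChE or BuChE from human serum. Percent inhibition is given at a single concentration of 10 µM. Results are mean ± SEM, n = 5.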

[10] = target: T2, Amine oxidase [flavin-containing] A; test: Inhibition of human recombinant MAOA at 100 uM using p-tyramine as substrate incubated for 15 mins by fluorimetric method; details: 0.25 h; how it was run: as §2
[11] = system: Neural stem cell; test: (§4) Induction of differentiation of C57BL/6 mouse subgranular zone-derived neural stem cell into neuronal phenotype assessed as increase in level of MAP2 expressing cells in neurosphere at 10 uM preincubated for 7 days followed by cell attachment onto poly-L-lysine-coated coverslip in presence of serum and absence of exogenous growth factor for 3 days by DAPI staining-based florescence microscopy; format: functional
How it was run: (§5)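 Adult (3-month) male C57BL/6 mouse SGZ dentate gyrus neural stem cells grown as neurospheres for 7 days with compound (10 µM). Then adhered on 100 μg/mL poly-L-lysine coverslips for 3 more days with serum, without exogenous growth factors, compound present. Immunocytochemistry for β-III-tubulin (TuJ) and MAP-2 with Alexa-fluor secondaries and DAPI nuclei, imaged by fluorescence microscopy, inner and distal neurosphere areas.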

[12] = system: Neural stem cell; test: as §4, with “beta-3 tubulin” for “MAP2”; format: functional; how it was run: as §5
[13] = target: Beta-secretase 1 (Homo sapiens) (UniProt P56817); test: Inhibition of human BACE1 at 10 uM using Rh-EVNLDAEFK-Quencher as substrate after 60 mins by FRET assay relative to control
How it was run: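 FRET-based assay on human recombinant BACE-1, run per the manufacturer's protocol; compounds tested at 10 μM, read as percent inhibition.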

[14] = target: T3, Acetylcholinesterase; test: Inhibition of human recombinant AChE at 10 uM using acetylthiocholine iodide as substrate preincubated for 5 mins followed by substrate addition measured for 5 mins by Ellman's method relative to control; how it was run: as §3

T1 sequence (P06276 whole entry): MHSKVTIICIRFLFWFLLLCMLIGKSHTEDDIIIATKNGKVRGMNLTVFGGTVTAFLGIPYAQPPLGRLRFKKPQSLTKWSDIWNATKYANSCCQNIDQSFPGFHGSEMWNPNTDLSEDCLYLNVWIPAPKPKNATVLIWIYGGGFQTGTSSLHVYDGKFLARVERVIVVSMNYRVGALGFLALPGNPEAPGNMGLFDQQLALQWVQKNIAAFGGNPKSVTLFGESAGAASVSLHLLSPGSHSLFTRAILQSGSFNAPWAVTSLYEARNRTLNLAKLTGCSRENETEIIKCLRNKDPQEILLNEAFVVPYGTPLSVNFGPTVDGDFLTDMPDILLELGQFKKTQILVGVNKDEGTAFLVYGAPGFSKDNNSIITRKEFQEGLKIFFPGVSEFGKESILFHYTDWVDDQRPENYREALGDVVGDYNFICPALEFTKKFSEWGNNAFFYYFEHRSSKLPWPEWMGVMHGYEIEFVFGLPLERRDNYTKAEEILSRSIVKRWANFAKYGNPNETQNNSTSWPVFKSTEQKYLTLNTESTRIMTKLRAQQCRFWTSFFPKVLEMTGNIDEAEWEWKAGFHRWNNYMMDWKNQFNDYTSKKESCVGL
Beta-secretase 1 (Homo sapiens), sequence (P56817 whole entry): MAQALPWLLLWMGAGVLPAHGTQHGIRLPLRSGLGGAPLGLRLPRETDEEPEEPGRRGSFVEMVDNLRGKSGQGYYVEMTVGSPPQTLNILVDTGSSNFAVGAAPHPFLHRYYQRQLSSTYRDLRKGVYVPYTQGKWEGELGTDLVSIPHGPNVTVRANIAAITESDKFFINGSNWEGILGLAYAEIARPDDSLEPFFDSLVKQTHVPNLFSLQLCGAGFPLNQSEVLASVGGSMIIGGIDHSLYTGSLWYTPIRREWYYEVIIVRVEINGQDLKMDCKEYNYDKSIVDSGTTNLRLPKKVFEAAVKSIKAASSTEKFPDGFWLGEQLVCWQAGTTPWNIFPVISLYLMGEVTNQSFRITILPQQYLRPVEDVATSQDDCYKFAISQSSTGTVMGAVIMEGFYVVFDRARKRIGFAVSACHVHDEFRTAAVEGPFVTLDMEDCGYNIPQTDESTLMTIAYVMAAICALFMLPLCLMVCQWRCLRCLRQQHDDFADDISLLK
T3 sequence (P22303 whole entry): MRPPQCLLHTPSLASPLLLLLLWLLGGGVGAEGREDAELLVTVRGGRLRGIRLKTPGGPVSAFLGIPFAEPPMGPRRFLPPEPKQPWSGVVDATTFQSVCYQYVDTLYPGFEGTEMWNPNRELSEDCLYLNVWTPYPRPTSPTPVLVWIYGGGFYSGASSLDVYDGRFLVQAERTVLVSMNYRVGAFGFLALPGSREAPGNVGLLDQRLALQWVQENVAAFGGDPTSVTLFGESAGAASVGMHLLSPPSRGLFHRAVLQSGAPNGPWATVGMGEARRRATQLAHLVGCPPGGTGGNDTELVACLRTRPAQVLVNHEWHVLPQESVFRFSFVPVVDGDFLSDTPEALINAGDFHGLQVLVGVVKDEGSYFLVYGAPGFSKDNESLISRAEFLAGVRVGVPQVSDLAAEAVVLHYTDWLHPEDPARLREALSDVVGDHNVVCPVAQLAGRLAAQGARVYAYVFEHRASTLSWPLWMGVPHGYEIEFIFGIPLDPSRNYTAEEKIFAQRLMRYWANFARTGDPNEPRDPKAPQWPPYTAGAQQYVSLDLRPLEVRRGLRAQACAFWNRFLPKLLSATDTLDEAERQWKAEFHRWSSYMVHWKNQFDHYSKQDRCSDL

| Structure (SMILES) | Activity [1] | IC50 [2] [µM] | IC50 [3] [µM] | Activity [4] [equiv] | IC50 [5] [µM] | IC50 [6] [µM] | Activity [7] | inhibition at 100 µM [8] [%] | inhibition [9] [%] | inhibition at 100 µM [10] [%] | Activity [11] | Activity [12] | inhibition [13] [%] | inhibition [14] [%] |
| --- | --- | --- | --- | --- | --- | --- | --- | --- | --- | --- | --- | --- | --- | --- |
| COc1cc(/C=C/C(=O)NCCC2CCN(Cc3ccccc3)CC2)ccc1O | Non-Toxic | 0.076 | 11.4 | 1.8 | 0.39 | 13.1 | 30 - 35% | – | – | – | – | – | – | – |
| CN(Cc1ccccc1)Cc1ccc(NC(=O)/C=C/c2cccc(O)c2)cc1 | Non-Toxic | – | – | 3.2 | 3.49 | – | 30 - 35% | 45 to 55 | 46 | 45 to 55 | – | – | – | – |
| COc1ccc(/C=C/C(=O)NCCC2CCN(Cc3ccccc3)CC2)c(OC)c1 | – | 4.39 | > 100 | – | 0.63 | > 100 | – | – | – | – | – | – | – | – |
| COc1ccc(/C=C/C(=O)NCCC2CCN(Cc3ccccc3)CC2)cc1 | – | 0.76 | – | – | 0.49 | – | – | 45 to 55 | – | 45 to 55 | – | – | – | – |
| O=C(/C=C/c1ccc(O)c(O)c1)NCCC1CCN(Cc2ccccc2)CC1 | – | 0.69 | 3.5 | 1 | 1.75 | 6 | – | – | – | – | Active | Active | – | – |
| COc1cccc(/C=C/C(=O)Nc2ccc(CN(C)Cc3ccccc3)cc2)c1 | – | – | > 100 | 0.6 | 4.67 | > 100 | – | – | 35 | – | – | – | 23 to 33 | – |
| O=C(/C=C/c1ccc(O)cc1)NCCC1CCN(Cc2ccccc2)CC1 | – | 0.93 | 57.5 | 1.7 | 1.01 | > 100 | – | – | – | – | – | – | – | – |
| O=C(/C=C/c1cccc(O)c1)NCCC1CCN(Cc2ccccc2)CC1 | – | 1.02 | – | 2.2 | 1.12 | > 100 | – | – | – | 45 to 55 | – | – | – | – |
| COc1cc(/C=C/C(=O)Nc2cccc(CN(C)Cc3ccccc3)c2)ccc1O | Non-Toxic | 5.89 | 4.5 | 1.4 | 5.99 | 7.7 | 30 - 35% | – | – | – | – | – | 23 to 33 | – |
| COc1cccc(/C=C/C(=O)NCCC2CCN(Cc3ccccc3)CC2)c1 | – | 0.98 | – | – | 0.75 | > 100 | – | – | – | 45 to 55 | – | – | – | – |
| CN(Cc1ccccc1)Cc1ccc(NC(=O)/C=C/c2ccc(O)cc2)cc1 | – | – | 29.7 | 1.8 | – | 29 | – | – | 30 | – | – | – | – | 46 |
| COc1ccc(/C=C/C(=O)NCCC2CCN(Cc3ccccc3)CC2)cc1OC | – | 0.69 | > 100 | 0.4 | 0.26 | – | – | 45 to 55 | – | – | – | – | – | – |
| COc1ccc(/C=C/C(=O)Nc2ccc(CN(C)Cc3ccccc3)cc2)cc1 | – | – | > 100 | – | 5.76 | > 100 | – | – | 25 | – | – | – | 23 to 33 | – |
| COc1ccc(/C=C/C(=O)Nc2ccc(CN(C)Cc3ccccc3)cc2)c(OC)c1 | – | > 10 | > 100 | 0.5 | 8.73 | > 100 | – | – | – | – | – | – | – | – |
| COc1cc(/C=C/C(=O)Nc2ccc(CN(C)Cc3ccccc3)cc2)ccc1O | – | – | – | 1.5 | – | – | – | – | 45 | – | – | – | 23 to 33 | 33 |
| COc1ccc(/C=C/C(=O)Nc2ccc(CN(C)Cc3ccccc3)cc2)cc1OC | – | > 10 | – | 0.4 | 3.98 | – | – | – | – | – | – | – | – | – |
| O=C(/C=C/c1ccc(O)cc1O)NCCC1CCN(Cc2ccccc2)CC1 | – | 0.26 | 5.5 | 1.3 | 0.99 | 8.3 | – | – | – | – | – | – | – | – |
